Experimental data collected from several papers.
Each line is one published result; the experiments were not run side by side.

Structure (SMILES) | system | conditions | half-life
CC1=NN(/C(=N/c2nnc(C)s2)Nc2ccc(C)c(C)c2)C(c2cc(F)c(F)c(F)c2)S1 (stereo not shown) | male CD-1 mouse, plasma | intravenous, 1 mg/kg | 1.56 h
CC(=O)O[C@@]12CO[C@@H]1C[C@H](O)[C@@]1(C)C(=O)[C@H](O)C3=C(C)[C@@H](OC(=O)[C@H](O)[C@@H](NC(=O)OC(C)(C)C)c4ccccc4)C[C@@](O)([C@@H](OC(=O)c4ccccc4)[C@H]21)C3(C)C | male Kunming mouse, liver | oral, 20 mg/kg | 2.7 h
COc1cc2c(NC3CCN(CCCC(=O)NCCCCCCCCCCCC(=O)N[C@H](C(=O)N4C[C@H](O)C[C@H]4C(=O)NCc4ccc(-c5scnc5C)cc4)C(C)(C)C)CC3)nc(N3CCC(F)(F)CC3)nc2cc1OCCCN1CCCC1 | male C57BL/6 mouse, plasma | intraperitoneal, 50 mg/kg, single dose | 1.5 h
CCN1CCN(Cc2ccc(NC(=O)c3ccc(C)c(NC(=O)c4cncc(-c5cccs5)c4)c3)cc2C(F)(F)F)CC1 | mouse, plasma | intraperitoneal, 15 mg/kg, single dose | 2.41 h
CCOC(=O)c1cc(Cl)cc(NC(=O)c2sc(Cl)cc2S(=O)(=O)N(C)c2ccc(OCC)c(OC)c2)c1 | male C57BL/6 mouse, brain | intraperitoneal, 10 mg/kg | 2.14 h
CC(C(=O)Nc1c(F)cccc1F)N1CCN(c2ccccc2)CC1 (stereo not shown) | female C57BL/6 mouse, plasma | intraperitoneal, 10 mg/kg | ~0.55 h
FC(F)(F)c1nc2c(-c3cc(Cl)cc(Cl)c3)ccnc2[nH]1 | male C57BL/6 mouse, plasma | oral, 10 mg/kg | > 15 h
O=[N+]([O-])c1ccc(-c2ccc(O)cc2)c2cccnc12 | male CD-1 mouse, plasma | intravenous, 1 mg/kg | 0.126 h
COc1cc(C(=O)OCCCN2CCCN(CCCOC(=O)c3cc(OC)c(OC)c(OC)c3)CC2)cc(OC)c1OC | male CD-1 mouse, brain | subcutaneous | 0.84 h
CCOc1ccc(N(C)S(=O)(=O)c2cc(Cl)sc2C(=O)Nc2cc(Cl)cc(C(=O)O)c2)cc1OC | male C57BL/6 mouse, brain | intraperitoneal, 10 mg/kg | 0.558 h
O=C(ONc1nc2nonc2nc1Nc1ccccc1F)c1ccc(OC(F)(F)F)cc1 | male C57BL/6 mouse, plasma | oral, 10 mg/kg | 0.25 to 0.45 h
Nc1ncn([C@H]2C[C@H](O)[C@@H](CO)O2)c(=O)n1 | female C57BL/6 mouse, plasma | oral, 0.4 mg/kg | 0.91 h
CN1CCN(C(=O)[C@H](CCCN[C@@H]2C[C@H]2c2ccc(F)cc2)NC(=O)c2ccc(-n3ccnn3)cc2)CC1 | CD-1 mouse, plasma | oral, 10 mg/kg | 4.98 h
